Results gathered from unrelated publications.
Organism: Plasmodium falciparum
Effect on: parasite growth

For `CCCCCCCCCCOc1cc2c(O)c(C(=O)OCC)cnc2cc1OCC`, the IC50 was less than 5.7 nM (SYBR Green; HB3; blood stage).
`CC1=C(C)C(c2ccc[nH]2)=NC1=Cc1ccc(CCCCCCCCCC(C)O)[nH]1` (stereo not shown) gave an IC50 of 1190 nM (DD2; drug-resistant strain, blood stage).
`CCN(CC)CCCC(C)Nc1ccnc2cc(Cl)ccc12` (stereo not shown) has an IC50 of 0.234 µg/mL (imaging; W2; 48 h; drug-resistant strain, blood stage).
`COC1=CC(c2cccn2C)=NC1=Cc1ccc(CCCCCCCCCC(C)O)[nH]1` (stereo not shown) gave an IC50 of greater than 2500 nM (DD2; drug-resistant strain, blood stage).
The IC50 of `Clc1ccc2c(c1)nc(C1CCNCC1)n2Cc1ccccc1` is reported as 76 nM (K1; drug-resistant strain, blood stage).
The IC50 of `COC1=CC(c2ccco2)=NC1=Cc1ccc(CCCCCCCCCC(C)O)[nH]1` (stereo not shown) is reported as greater than 2500 nM (7G8; drug-resistant strain, blood stage).
`CCN(CC)CCCC(C)Nc1ccnc2cc(Cl)ccc12` (stereo not shown) has an IC50 of 11 nM (3D7; blood stage).
For `O=C(Nc1ccc(F)cc1C(=O)O)c1ccc(-c2ccccc2)cc1`, the IC50 was 9.43 nM (resazurin; NF54; 48 h; gametocyte).
For `COC1=CC(c2ccc[nH]2)=NC1=Cc1ccc(CCCCCCCCCCCCO)[nH]1`, the IC50 was 58 nM (7G8; drug-resistant strain, blood stage).
For `C[C@@H]1CC[C@H]2[C@@H](C)C(=O)O[C@@H]3O[C@@]4(C)CC[C@@H]1[C@]32OO4`, the IC50 was 0.0038 µg/mL (W2; 72 h; drug-resistant strain, blood stage).
`CCN(CC)CCCC(C)Nc1ccnc2cc(Cl)ccc12` (stereo not shown) has an IC50 of 262 nM (ELISA; DD2; drug-resistant strain, blood stage).
The IC50 of `FC(F)(F)c1ccc2c(c1)nc(N1CCNCC1)n2Cc1ccccc1` is reported as 415 nM (K1; drug-resistant strain, blood stage).
`CC(C)(C)C(O)C(Oc1ccc(-c2ccccc2)cc1)n1cncn1` (stereo not shown) has an IC50 of 8690 nM (SYBR Green; blood stage).
For `COC1=CC(c2ccc[nH]2)=NC1=Cc1ccc(CCCCCCCCCCO)[nH]1`, the IC50 was 80 nM (DD2; drug-resistant strain, blood stage).
`CCN(CC)CCCC(C)Nc1ccnc2cc(Cl)ccc12` (stereo not shown) gave an IC50 of 0.15 µg/mL (W2; drug-resistant strain, blood stage).
`NC(N)=NC(=O)c1cc(C#Cc2ccc(C(F)(F)F)c(C(=O)Nc3ccccn3)c2)cc(C(F)(F)F)c1` has an IC50 of 19 nM (K1; drug-resistant strain, blood stage).
`CCN(CC)CCCC(C)Nc1ccnc2cc(Cl)ccc12` (stereo not shown) has an IC50 of 0.02 µg/mL (D6; blood stage).
For `CCN(CC)CCCC(C)Nc1ccnc2cc(Cl)ccc12` (stereo not shown), the IC50 was 0.1 µg/mL (W2; 72 h; drug-resistant strain, blood stage).
`CCN(CC)CCCC(C)Nc1ccnc2cc(Cl)ccc12` (stereo not shown) gave an IC50 of 102 nM (DD2; drug-resistant strain, blood stage).
With `OC(c1cc(C(F)(F)F)nc2c(C(F)(F)F)cccc12)C1CCCCN1` (stereo not shown) the IC50 was 37.2 nM (blood stage).
`CCc1ccc(C2=NC(=Cc3ccc(CCCCCCCCCC(C)O)[nH]3)C(OC)=C2)[nH]1` (stereo not shown) gave an IC50 of 15 nM (DD2; drug-resistant strain, blood stage).
With `Brc1ccc2c(c1)nc(N1CCNCC1)n2Cc1ccccc1` the IC50 was 64 nM (K1; drug-resistant strain, blood stage).
With `CCN(CC)CCCC(C)Nc1ccnc2cc(Cl)ccc12` (stereo not shown) the IC50 was 383 nM (SYBR Green; W2; drug-resistant strain, blood stage).
For `COC1=CC(c2ccc[nH]2)=NC1=Cc1ccc(CCCCCCCCCCCO)[nH]1`, the IC50 was 36 nM (DD2; drug-resistant strain, blood stage).
For `NCCCNc1nc2cc(Br)ccc2n1Cc1ccccc1`, the IC50 was 1010 nM (K1; drug-resistant strain, blood stage).
